Converted amounts (≈) assume the structure as drawn. Read-outs that look alike come from different tables or passages of the source.
What was measured:
P. falciparum NF54 [1] = experiment: In vitro antiplasmodium assay; format: cell-based, Plasmodium falciparum; details: for in vitro antiplasmodium activity (in words): authors' Pf assays
[2] = Microsomal metabolic stability, rat liver microsomes; format: in vitro ADME; details: pH 7.4
How it was run: (§1)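 Test compound at 0.1 μM incubated at 37 °C, in duplicate, with liver microsomes (mouse, rat or pooled human; final protein 0.4 mg/mL) in 0.1 M phosphate buffer pH 7.4, with and without 1 mM NADPH. Quenched with ice-cold acetonitrile containing internal standard, centrifuged, and supernatant analysed by LC–MS/MS. Parent remaining after 30 min expressed as percent.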

[3] = test system: Chinese hamster ovarian (CHO) cell line; experiment: Cytotoxicity MTT assay; format: cell-based; details: CHO cells, relative to 4-unsubstituted compound 3
[4] = Microsomal metabolic stability, mouse liver microsomes; format: in vitro ADME; details: pH 7.4
How it was run: as §1

hERG channel = hERG channel (Homo sapiens, UniProt Q12809); experiment: hERG channel inhibition; format: biochemical
Chain of hERG channel (Q12809 whole entry): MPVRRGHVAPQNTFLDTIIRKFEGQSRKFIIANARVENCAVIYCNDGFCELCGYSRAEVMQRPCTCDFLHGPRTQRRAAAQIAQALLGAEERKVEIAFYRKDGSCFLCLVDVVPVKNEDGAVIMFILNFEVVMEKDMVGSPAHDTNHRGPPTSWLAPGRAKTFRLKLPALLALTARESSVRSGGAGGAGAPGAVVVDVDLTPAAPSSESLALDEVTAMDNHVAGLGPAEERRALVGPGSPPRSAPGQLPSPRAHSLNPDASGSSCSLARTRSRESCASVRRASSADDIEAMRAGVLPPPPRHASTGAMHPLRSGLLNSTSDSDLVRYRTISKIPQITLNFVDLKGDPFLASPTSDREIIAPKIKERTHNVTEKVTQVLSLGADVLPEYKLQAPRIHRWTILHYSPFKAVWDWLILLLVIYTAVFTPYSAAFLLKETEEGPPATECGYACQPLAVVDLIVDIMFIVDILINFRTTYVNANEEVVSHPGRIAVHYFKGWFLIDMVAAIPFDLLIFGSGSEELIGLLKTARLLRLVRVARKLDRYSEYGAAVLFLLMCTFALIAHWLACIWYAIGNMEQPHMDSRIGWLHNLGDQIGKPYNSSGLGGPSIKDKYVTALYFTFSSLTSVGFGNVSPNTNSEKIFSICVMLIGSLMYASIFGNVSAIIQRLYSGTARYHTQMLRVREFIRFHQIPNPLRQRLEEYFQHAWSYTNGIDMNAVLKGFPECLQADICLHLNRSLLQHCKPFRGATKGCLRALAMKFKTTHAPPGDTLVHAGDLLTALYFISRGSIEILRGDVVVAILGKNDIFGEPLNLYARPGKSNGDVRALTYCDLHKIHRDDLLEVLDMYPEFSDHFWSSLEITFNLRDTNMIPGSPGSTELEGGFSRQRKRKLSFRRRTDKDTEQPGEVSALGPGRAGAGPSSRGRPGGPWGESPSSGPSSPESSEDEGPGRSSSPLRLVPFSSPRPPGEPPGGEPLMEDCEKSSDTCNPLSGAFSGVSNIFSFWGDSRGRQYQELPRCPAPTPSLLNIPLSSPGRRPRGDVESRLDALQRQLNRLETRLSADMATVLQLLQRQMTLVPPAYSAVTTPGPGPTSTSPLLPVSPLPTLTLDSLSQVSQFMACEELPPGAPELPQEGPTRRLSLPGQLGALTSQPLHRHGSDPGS

[5] = Microsomal metabolic stability, human liver microsomes; format: in vitro ADME; details: pooled human liver microsomes, pH 7.4
How it was run: as §1

P. falciparum NF54 [6] = details: read-out: IC50 PfNF54; reference drugs; ref Singh et al. 33; cited from earlier work
P. falciparum K1 [7] = details: read-out: IC50 PfK1; reference drugs; ref Singh et al. 33; cited from earlier work
[8] = Aqueous solubility, miniaturized shake flask method; format: physicochemical; details: aqueous solution, 25 °C, thermodynamic from solid
[9] = Pharmacokinetic studies in rats; format: in vivo; details: rat, plasma, iv, 1 mg/kg
[10] = P. falciparum SCID mouse model efficacy; format: in vivo, Plasmodium falciparum (NOD-scid IL-2Rγnull mice); details: female, NOD-scid IL-2Rγnull, plasma, po, 25 mg/kg
Solubility at pH 6.8 = format: physicochemical; details: pH 6.8, aqueous buffer
[11] = PAMPA parallel artificial membrane permeability assay; format: in vitro ADME; details: fraction absorbed
[12] = P. berghei mouse model efficacy; format: in vivo, Plasmodium berghei (NMRI mice); details: female, NMRI, plasma, po, 100 mg/kg
[13] = test system: Chinese hamster ovarian (CHO) cell line; details: read-out: IC50 (CHO); reference drug; ref Singh et al. 33; cited from earlier work
P. falciparum K1 [14] = experiment: In vitro antiplasmodium assay; format: cell-based; details: Plasmodium falciparum, K1, read-out: IC50 PfK1
[15] = Plasmodium falciparum, NF54, read-out: IC50 PfNF54, drug-sensitive NF54 strain, mean of ≥2 independent experiments
[16] = read-out: IC50 PfNF54, drug-sensitive NF54 strain, mean of ≥2 independent experiments

Row | Structure (SMILES) | IC50 (P. falciparum NF54 [1]; [15]) | in vitro antiplasmodium activity (in words) (P. falciparum NF54 [1]) | remaining at 0.5 h, 0.1 μM [2] | remaining at 0.5 h, 0.1 μM [4] | IC50 (hERG channel) | remaining at 0.5 h, 0.1 μM [5] | further results
1 | Cl.Clc1ccc2c(c1)nc(N1CCNCC1)n2CCc1ccccc1 [Compound 16g, 5-Chloro-1-phenethyl-2-(piperazin-1-yl)-1H-benzo[d]imidazole Hydrochloride] | > 1000 nM | inactive | – | – | – | – | –
2 | Cl.Cn1c(N2CCNCC2)nc2ccccc21 [Compound 60, 1-methyl-2-(piperazin-1-yl)-1H-benzo[d]imidazole hydrochloride] | – | inactive | – | – | – | – | IC50 (P. falciparum NF54 [1]; Plasmodium falciparum, NF54, read-out: IC50 PfNF54): > 10000 nM
3 | Cl.Clc1ccc2c(nc(N3CCNCC3)n2Cc2ccccc2)c1Cl [Compound 42a] | – | – | 66.1% | 72.5% | 590 nM | 76.3% | fold more cytotoxic than 3 [3]: ~4 fold
4 | CCN(CC)CCCC(C)Nc1ccnc2cc(Cl)ccc12 (stereo not shown) [Chloroquine] | – | – | – | – | – | – | IC50 (P. falciparum NF54 [6]): 16 nM; IC50 (P. falciparum K1 [7]): 194 nM
5 | Cc1ccc(Cn2c(N3CCC(C(=O)NCc4cccs4)CC3)nc3ccccc32)cc1 [Compound 26, 1-(1-(4-methylbenzyl)-1H-benzo[d]imidazol-2-yl)-N-(thiophen-2-ylmethyl)piperidine-4-carboxamide] | 600 nM | weakly active | – | – | – | – | solubility at 20 h ([8]; pH 6.5, aqueous buffer): < 5 µM
6 | C[C@@H]1CN(c2nc3cc(Cl)ccc3n2Cc2ccccc2)C[C@H](C)N1 [Compound 27] | – | – | 36.5% | 31.3% | 17 nM | 23.2% | –
7 | Clc1ccc2c(c1)nc(N1CCOCC1)n2Cc1ccccc1 [Compound 16a, 4-(1-Benzyl-5-chloro-1H benzo[d]imidazol-2-yl)morpholine] | > 1000 nM | – | – | – | – | – | –
8 | Clc1ccc2c(nc(N3CCNCC3)n2Cc2ccccc2)c1Br [Compound 42k] | – | – | 93.8% | 91.6% | – | 97.4% | fold more cytotoxic than 3 [3]: ~4 fold
9 | Cl.c1ccc(Cn2c(N3CCNCC3)nc3ccccc32)nc1 [Compound 59] | 9770 nM | inactive | – | – | – | – | –
10 | O=C1CN(c2nc3cc(Cl)ccc3n2Cc2ccccc2)CCN1 [Compound 17] | > 1000 nM | – | – | – | 2300 nM | – | –
11 | Clc1ccc2c(c1)nc(C1CCNCC1)n2Cc1ccccc1 [Compound 46a, 1-Benzyl-5-chloro-2-(piperidin-4-yl)-1H-benzo[d]imidazole] | – | – | 92.9% | 97.6% | 460 nM | 91.8% | IC50 (P. falciparum NF54 [1]; [16]): 37.9 nM
12 | COC(=O)c1ccc2c(c1)nc(C1CCNCC1)n2Cc1ccccc1 [Compound 46d] | – | inactive | – | – | – | – | –
13 | O=C(NCCCNc1nc2ccccc2n1Cc1ccccc1)c1cc(Cl)cc(Cl)c1 [Compound 21] | 9510 nM | completely inactive | – | – | – | – | solubility at 20 h ([8]; pH 2, simulated gastric fluid): 10 µM (≈ 4.53 µg/mL)
14 | Cl.Clc1ccc2c(c1)nc(N1CCNCC1)n2Cc1ccccc1 [Compound 3] | – | – | 42.1% | 63% | 9 nM | 74.4% | half-life [9]: 1.98 h; AUC [10]: 86 µM·h; Cmax [10]: 5.2 µM; solubility at 20 h ([8]; pH 2, simulated gastric fluid): 150 µM; solubility at 20 h ([8]; pH 6.5, aqueous buffer): 140 µM; solubility (Solubility at pH 6.8): 770 µM; PAMPA (%FA) [11]: 99 %FA; AUC [12]: 377 µM·h; Cmax [12]: 20.6 µM
15 | Cc1ccc(C(=O)N2CCN(c3nc4ccccc4n3C)CC2)cc1.Cl [Compound 22] | > 10000 nM | completely inactive | – | – | – | – | –
16 | FC(F)(F)c1ccc2c(c1)nc(N1CCNCC1)n2Cc1ccccc1 [Compound 14c] | – | – | 95.6% | 82% | 150 nM | 92.2% | –

Row | Structure (SMILES) | IC50 (P. falciparum NF54 [1]; [15]) | in vitro antiplasmodium activity (in words) (P. falciparum NF54 [1]) | remaining at 0.5 h, 0.1 μM [2] | remaining at 0.5 h, 0.1 μM [4] | IC50 (hERG channel) | remaining at 0.5 h, 0.1 μM [5] | further results
17 | CC(=O)N1CCN(c2nc3cc(Cl)ccc3n2Cc2ccccc2)CC1 [Compound 18] | > 1000 nM | – | – | – | 390 nM | – | –
18 | c1ccc2c(c1)nc(N1CCNCC1)n2Cc1ccncc1 [Compound 14i] | > 10000 nM | inactive | – | – | – | – | –
19 | Brc1ccc2c(c1)nc(C1CCNCC1)n2Cc1ccccc1 [Compound 46b] | – | – | 97.7% | 97.4% | – | 99.3% | –
20 | Brc1ccc2c(c1)nc(N1CCNCC1)n2Cc1ccccc1 [Compound 16b, 1-Benzyl-5-bromo-2-(piperazin-1-yl)-1H-benzo[d]imidazole] | – | – | 89.8% | 94% | 30 nM | 88.2% | IC50 (P. falciparum NF54 [1]; [16]): 42.4 nM
21 | NCCCNc1nc2cc(Br)ccc2n1Cc1ccccc1 [Compound 41, N^1-(1-Benzyl-5-bromo-1H-benzo[d]imidazol-2-yl)propane-1,3-diamine] | – | – | 97% | 98.6% | – | 99.4% | –
22 | CC[C@H]1CN2CCc3cc(OC)c(OC)cc3[C@@H]2C[C@@H]1C[C@H]1NCCc2cc(OC)c(OC)cc21 [Emetine] | – | – | – | – | – | – | IC50 [13]: 95 nM
23 | NC1CCN(c2nc3cc(Cl)ccc3n2Cc2ccccc2)CC1 [Compound 28] | – | – | 39.9% | 76% | 70 nM | 80.9% | –
24 | C[C@H]1[C@H](OC(=O)CCC(=O)O)O[C@@H]2O[C@@]3(C)CC[C@H]4[C@H](C)CC[C@@H]1[C@@]24OO3 [Artesunate] | – | – | – | – | – | – | IC50 (P. falciparum NF54 [6]): 4 nM; IC50 (P. falciparum K1 [7]): 3 nM
25 | N#CCN1CCN(c2nc3cc(Cl)ccc3n2Cc2ccccc2)CC1 [Compound 19] | 306 nM | – | 1.2% | 2% | 180 nM | 8.6% | solubility at 20 h ([8]; pH 2, simulated gastric fluid): > 150 µM; solubility at 20 h ([8]; pH 6.5, aqueous buffer): < 5 µM; IC50 (P. falciparum K1 [14]): 454 nM
26 | c1ccc(Cn2c(N3CCNCC3)nc3cnccc32)cc1 [Compound 57b] | > 1000 nM | inactive | – | – | – | – | –
27 | O=C(O)CN1CCN(c2nc3cc(Cl)ccc3n2Cc2ccccc2)CC1 [Compound 20] | > 10000 nM | inactive | – | – | – | – | solubility at 20 h ([8]; pH 6.5, aqueous buffer): 200 µM (≈ 77 µg/mL)
28 | NCCNc1nc2cc(Cl)ccc2n1Cc1ccccc1 [Compound 33, N^1-(1-benzyl-5-chloro-1H-benzo[d]imidazol-2-yl)ethane-1,2-diamine] | – | – | 88% | 71.2% | 2200 nM | 98.9% | hERG safety window (hERG channel; hERG versus antiplasmodium activity): 10 fold
29 | CS(=O)(=O)c1ccc2c(c1)nc(C1CCNCC1)n2Cc1ccccc1.Cl [Compound 46e] | – | inactive | – | – | – | – | –
30 | Cc1ccc(C(=O)N2CCN(c3nc4cc(Cl)ccc4n3Cc3ccccc3)CC2)cc1 [Compound 23] | > 10000 nM | completely inactive | – | – | – | – | –
31 | O=S(=O)(c1ccc(Cl)cc1)N1CCN(c2nc3cc(Cl)ccc3n2Cc2ccccc2)CC1 [Compound 25] | 5260 nM | completely inactive | – | – | – | – | –

— paper PMC7114883 (ACS Omega, 2020)
